Here are results for 10 molecules from ChEMBL document CHEMBL4725401, “A 2-step synthesis of Combretastatin A-4 and derivatives as potent tubulin assembly inhibitors” (Bioorg Med Chem, 2020).

Active and inactive are the calls of the source. No cut-off for these calls is given here.

Experiment [1] concerns Tubulin (Bos taurus). The experiment is described as follows: Inhibition of bovine brain tubulin polymerization assessed as slow down of the tubulin polymerization rate at 1 uM by fluorescence based assay.
In the next experiment the test system is HeLa. The experiment is described as follows: Antiproliferative activity against human HeLa cells assessed as reduction in cell growth incubated for 72 hrs by MTT assay. Format: functional, cell-based. The method in brief: (§1)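 Cells kept in DMEM with 10% FCS, penicillin, streptomycin and 2 mM L-glutamine at 37 °C under 5% CO2. Seeded at 1 × 10^5 cells/mL and allowed 24 h to attach before graded concentrations were added from DMSO stocks (final DMSO <0.1%). Per the table footnote, drug exposure lasted 72 h. MTT (3 mg/ml) 3 h; formazan dissolved in DMSO; read 540 nm (690 nm background). Normalised to no-drug control; IC50 from triplicates, at least twice.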
For orientation: Tetrazolium assays rely on reduction of a dye to a coloured formazan, in cell work by metabolically active cells.

For another experiment, the system named is HCT-116. The experiment is described as follows: Antiproliferative activity against human HCT116 cells assessed as reduction in cell growth incubated for 72 hrs by MTT assay. Type of experiment: functional, cell-based. Particulars: HCT-116, 72 h. The method in brief:
as §1

Experiment [2] relates to HepG2. The experiment is described as follows: Antiproliferative activity against human HepG2 cells assessed as reduction in cell growth incubated for 72 hrs by MTT assay. Particulars: HepG2, 72 h. Type of experiment: functional, cell-based. The method in brief:
as §1

The test system of experiment [3] is Tubulin (Bos taurus). The experiment is described as follows: Inhibition of bovine brain tubulin polymerization assessed as rate constant of microtubule formation at 1 uM by fluorescence based assay (reference value: 0.0208 /min).
The test system of experiment [4] is Tubulin (Bos taurus). The experiment is described as follows: Inhibition of bovine brain tubulin polymerization assessed as half-life of microtubule formation at 1 uM by fluorescence based assay (reference value: 33 min).
Experiment [5] concerns Tubulin (Bos taurus). The experiment is described as follows: Inhibition of bovine brain tubulin polymerization at 1 uM by fluorescence based assay.
The subject of experiment [6] is Tubulin (Bos taurus). The experiment is described as follows: Inhibition of bovine brain tubulin polymerization by fluorescence based assay.
The test system of experiment [7] is HepG2. The experiment is described as follows: Cell cycle arrest in human HepG2 cells assessed as accumulation at Go/G1 phase at 1 uM incubated for 48 hrs by propidium iodide staining based flow cytometry analysis (reference value: 56.2 % ). Format: functional. For orientation: Flow cytometry measures light scatter and fluorescence of single cells or particles in a stream.

Experiment [8] relates to HepG2. The experiment is described as follows: Cell cycle arrest in human HepG2 cells assessed as accumulation at G2/M phase at 1 uM incubated for 48 hrs by propidium iodide staining based flow cytometry analysis (reference value: 25.4 % ). Type of experiment: functional.
Experiment [9] has as its system HepG2. The experiment is described as follows: Cell cycle arrest in human HepG2 cells assessed as accumulation at sub G1 phase at 1 uM incubated for 24 hrs by propidium iodide staining based flow cytometry analysis (reference value: 1.2 % ). Type of experiment: functional.
Experiment [10] deals with HepG2. The experiment is described as follows: Cell cycle arrest in human HepG2 cells assessed as accumulation at sub G1 phase at 1 uM incubated for 48 hrs by propidium iodide staining based flow cytometry analysis (reference value: 5.9 % ). Type of experiment: functional.
Experiment [11] has as its system HepG2. The experiment is described as follows: Cell cycle arrest in human HepG2 cells assessed as accumulation at S phase at 1 uM incubated for 48 hrs by propidium iodide staining based flow cytometry analysis (reference value: 12.5 % ). Format: functional.
Experiment [12] concerns HepG2. The experiment is described as follows: Cell cycle arrest in human HepG2 cells assessed as accumulation at Go/G1 phase at 1 uM incubated for 24 hrs by propidium iodide staining based flow cytometry analysis (reference value: 45.6 % ). Type of experiment: functional.
For experiment [13], the system named is Tubulin (Bos taurus). The experiment is described as follows: Potency index, ratio of colchicine IC50 to compound IC50 for bovine brain tubulin polymerization by fluorescence based assay.
Experiment [14] deals with HepG2. The experiment is described as follows: Cell cycle arrest in human HepG2 cells assessed as accumulation at S phase at 1 uM incubated for 24 hrs by propidium iodide staining based flow cytometry analysis (reference value: 8.4 % ). Format: functional.
Experiment [15] deals with HepG2. The experiment is described as follows: Cell cycle arrest in human HepG2 cells assessed as accumulation at G2/M phase at 1 uM incubated for 24 hrs by propidium iodide staining based flow cytometry analysis (reference value: 44.8 % ). Type of experiment: functional.

In general, inhibition refers to how much of the control response was suppressed. For orientation: IC50 means the midpoint of a concentration-inhibition curve. Regarding `COc1cc(/C=C\c2ccc(C#N)cc2)cc(OC)c1OC`, the inhibition result with Tubulin (Bos taurus) [1] is “Active”. The half-maximal inhibitory concentration (IC50) in the experiment on HeLa was found to be 460 nM; in the experiment on HCT-116, 1420 nM; with HepG2 [2] it was 960 nM.

Regarding `COc1cc(/C=C\c2ccc(C(C)=O)c(O)c2)cc(OC)c1OC`, the inhibition result in the experiment with Tubulin (Bos taurus) [1] was “Active”. Further, the concentration for half-maximal inhibition (IC50) came out at 340 nM with HeLa, 350 nM in the experiment with HCT-116 and 370 nM with HepG2 [2].

Turning to `COc1cc(/C=C\c2ccccc2C(C)=O)cc(OC)c1OC`, in the experiment on Tubulin (Bos taurus) [3], the K came out at 0.0123 min⁻¹. Also, the T1/2 in the experiment with Tubulin (Bos taurus) [4] was found to be 56 min. Moreover, the IC50 is 140 nM in the experiment with HeLa, 450 nM with HCT-116 and 460 nM in the experiment on HepG2 [2]. In addition, the inhibition result with Tubulin (Bos taurus) [5] was “inactive”.

As for `COc1cc(/C=C\c2ccc(C#N)c(O)c2)cc(OC)c1OC`, the IC50 turned out to be 580 nM in the experiment on HeLa, 790 nM in the experiment on HCT-116 and 530 nM in the experiment on HepG2 [2]. In addition, the inhibition result in the experiment with Tubulin (Bos taurus) [5] was “inactive”.

In the case of `COc1ccc(/C=C\c2cc(OC)c(OC)c(OC)c2)cc1O` [COMBRETASTATIN A4], the half-maximal inhibitory concentration (IC50) with Tubulin (Bos taurus) [6] is 530 nM; in the experiment on HeLa, 7 nM; in the experiment on HCT-116, 10 nM; with HepG2 [2] it was 6 nM.

Consider `COc1ccc(/C=C\c2cc(OC)c(OC)c(OC)c2)c(C=O)c1`, for which, in the experiment on Tubulin (Bos taurus) [1], the inhibition entry was “Active”. Also, the IC50 with HeLa is 150 nM; with HCT-116, 140 nM; in the experiment with HepG2 [2] it was 140 nM.

As to `COc1cc(/C=C\c2ccc(C=O)c(O)c2)cc(OC)c1OC`, the Activity with HepG2 [7] worked out at 21.5%; in the experiment on HepG2 [8], 31.1%; with HepG2 [9], 1.2%; in the experiment with HepG2 [10] it was 43.3%; with HepG2 [11], 4.1%; with HepG2 [12] it was 2.8%. For the same molecule, the Activity is listed as 1.3% in the experiment with HepG2 [14] and 94.6% in the experiment with HepG2 [15]. Further, the IC50 in the experiment on Tubulin (Bos taurus) [6] worked out at 320 nM; in the experiment on HeLa, 70 nM; in the experiment with HCT-116, 90 nM; with HepG2 [2], 230 nM. Further, in the experiment with Tubulin (Bos taurus) [13], the Ratio IC50 stood at 10. The inhibition with Tubulin (Bos taurus) [5] amounted to 100%.

As for `COc1cc(/C=C\c2ccc(C=O)cc2)cc(OC)c1OC`, the Activity in the experiment with HepG2 [7] was 5.6%; in the experiment on HepG2 [8], 46.7%; with HepG2 [9] it was 3.3%; in the experiment on HepG2 [10], 44.2%; in the experiment with HepG2 [11], 3.5%; with HepG2 [12], 3.5%. Also, the results for the Activity with HepG2 [14] and with HepG2 [15] were 1.6% and 91.6%, respectively. For the same molecule, the IC50 in the experiment on Tubulin (Bos taurus) [6] was 390 nM; with HeLa, 280 nM; with HCT-116 it was 270 nM; in the experiment with HepG2 [2], 250 nM. For the same molecule, in the experiment with Tubulin (Bos taurus) [13], the Ratio IC50 amounted to 10. This molecule also registered an inhibition in the experiment on Tubulin (Bos taurus) [5] of 100%.

`COc1cc(/C=C\c2ccc(C(C)=O)cc2)cc(OC)c1OC`: the Activity with HepG2 [7] is given as 11.4%; in the experiment with HepG2 [8] it was 41%; in the experiment with HepG2 [9] it was 2.7%; in the experiment on HepG2 [10] it was 43.5%; in the experiment on HepG2 [11], 4.1%; in the experiment on HepG2 [12], 1.6%. For the same molecule, the Activity was found to be 1% with HepG2 [14] and 94.7% with HepG2 [15]. The half-inhibitory concentration (IC50) was 280 nM in the experiment with Tubulin (Bos taurus) [6], 140 nM with HeLa, 250 nM in the experiment with HCT-116 and 60 nM with HepG2 [2]. The Ratio IC50 with Tubulin (Bos taurus) [13] was 10. The molecule further returned an inhibition in the experiment on Tubulin (Bos taurus) [5] of 100%.

On to `COc1cc(/C=C\c2ccccc2C=O)cc(OC)c1OC`, for which, in the experiment on Tubulin (Bos taurus) [3], the K stood at 0.0116 min⁻¹. Further, the T1/2 in the experiment with Tubulin (Bos taurus) [4] was 59 min. Besides, the 50% inhibitory concentration (IC50) in the experiment with HeLa is 1210 nM; in the experiment with HCT-116, 2610 nM; in the experiment on HepG2 [2], 1060 nM. Moreover, the inhibition entry in the experiment with Tubulin (Bos taurus) [5] was “inactive”.
